System: DU-145 prostate cancer cells
Assay: In vitro antiproliferation assay
Assay type: cell-based
Conditions: Homo sapiens, DU-145, 72 h, read-out: DU-145 (IC50, nM)
Summary of the method: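 DU-145 cells (ATCC) grown in medium with 10% (v/v) FBS, 50 units/ml penicillin and 50 µg/ml streptomycin at 37 °C, 5% CO2. Seeded at 5 × 10^4 cells/well, left overnight, then exposed to varying test compound concentrations for 72 h at 37 °C. A 5 mg/mL MTT solution was added for 4 h. Supernatant was removed by centrifugation and crystals dissolved in DMSO. A570 was read. IC50 came from nonlinear regression; mean ± SD, n = 3.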

CC[C@@H]1C(=O)N(C)c2cnc(Nc3ccc(C(=O)N[C@H]4CC[C@H](N5CCN(CC6CC6)CC5)CC4)cc3OC)nc2N1C(C)C [BI-6727, volasertib]
IC50: 4.03 ± 0.15 nM
